How the values were obtained:
[1] = system: Rattus norvegicus; experiment: Analgesic activity on peroral administration against Scald induced pain in rat paw; type: functional; details: for ED50: Rattus norvegicus, po, read-out: ID50 (the source's name)
Summary of the method: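 Male Wister Imamichi rats (~100 g), fasted 16 h. A hind paw was scalded at 57 °C for 6 s, then restimulated at 40 °C for 5 s. Compounds at 58–0.23 mg/kg in 0.5% tragacanth were given orally 2 h after scalding. Paw-lifting time over 30 s was recorded 1 and 2 h post-dose, and the mean used for % inhibition and ID50.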

[2] = system: Rattus norvegicus; experiment: Antiinflammatory activity on peroral administration against carrageenan paw edema; type: functional; details: po, read-out: ID50 (the source's name)
Summary of the method: (§1)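 Compound given; 30 min later 1% carrageenan in saline injected subcutaneously into the hind-paw plantar region. Paw volume measured just before and 3 h after carrageenan. ID50 from a least-squares regression line of percent inhibition against dose.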

[3] = system: Cavia porcellus; experiment: Antipyretic activity on peroral administration against LPS-induced fever in guinea pig.; type: functional; details: po, read-out: ID50 (the source's name)
Summary of the method: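 Female Hartley guinea pigs (300–350 g), fasted 16 h. Fever induced with E. coli LPS at 1 µg/kg i.v. Compounds were dosed at 6.3–0.23 mg/kg. Rectal temperature was taken 1 and 2 h after dosing and the mean used. ID50 by least-squares regression of % inhibition on dose.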

[4] = system: Rattus norvegicus; experiment: Antiinflammatory activity on peroral administration in rat determined by Randall-Slelitto test; type: functional; details: po
Summary of the method: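 Fasted male Wister Imamichi rats (60–90 g) received 20% brewer's yeast in the right hind paw. After 4 h, rats with pressure pain threshold below 10×30 g were dosed at 50–0.05 mg/kg. Animals were counted effective if the threshold rise exceeded twice the unmedicated control. ED50 by Litchfield–Wilcoxon.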

[5] = system: Rattus norvegicus; experiment: Antiinflammatory activity on peroral administration against adjuvant arthritis in rat.; type: functional; details: po, read-out: ID50 (the source's name)
Summary of the method: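 Female Lewis rats (160–200 g) received complete Freund adjuvant (heat-killed M. tuberculosis, 1 mg/mL in liquid paraffin) in the right hind paw. Dosing was 5.0–0.04 mg/kg once daily, days 0–20. Injected-paw swelling was measured by water displacement (day before vs day 21), as % inhibition versus untreated control. ID50 by least-squares regression.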

[6] = system: Rattus norvegicus; experiment: Antiinflammatory activity on peroral administration against carrageenan induced rat paw edema.; type: functional; details: po, read-out: ID50 (the source's name); summary of the method: as §1
[7] = system: Rattus norvegicus; experiment: Gastric lesion activity on peroral administration in rat.; type: functional; details: po
Summary of the method: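 Male Wister Imamichi rats (~120 g), fasted 16 h, dosed at 20–2.5 mg/kg. Killed 3.5 h later; stomachs opened along the greater curvature and rinsed with saline. Dark brown lesions of 0.5 mm length were counted under a stereomicroscope.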

[8] = system: Cavia porcellus; experiment: Analgesic activity on peroral administration against Bradykinin induced pain in guinea pig paw; details: po
[9] = system: Rattus norvegicus; experiment: Analgesic activity on peroral administration against scald induced pain in rat paw; type: functional; details: po, read-out: ID50 (the source's name)
Summary of the method: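 Male Wister Imamichi rats (about 100 g), fasted 16 h, had one hind paw scalded in 57 °C water for 6 s, then re-dipped in 40 °C water for 5 s. Oral dosing in 0.5% tragacanth (58–0.23 mg/kg) followed 2 h after scalding. Paw-lifting time within 30 s was scored 1 and 2 h post-dose. The mean of the two readings gave percent inhibition and ID50.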

Work on `CC(C(=O)O)c1ccc(CC2CCCCCC2=O)cc1` (stereo not given) yielded an ED50 [1] of over 100 mg/kg and an ED50 [2] of over 100 mg/kg.
Molecule `CC(C(=O)O)c1ccc(/C=C2\CCCC2=O)cc1` (stereo not given) has an ED50 [1] of 1.3 mg/kg and an ED50 [2] of 1.5 mg/kg.
Molecule `O=C(O)Cc1ccc(CC2CCCC/C2=N/O)cc1` (stereo not given) has an ED50 [1] of 31.1 mg/kg and an ED50 [2] of 23.5 mg/kg.
With `CC(C(=O)O)c1ccc(CC2CCCC2)cc1` (stereo not given) the ED50 [1] was 5.1 mg/kg and the ED50 [2] was over 100 mg/kg.
Work on `O=C(O)Cc1ccc(CC2CCC/C2=N/O)cc1` (stereo not given) yielded an ED50 [1] of 15 mg/kg and an ED50 [2] of 24.8 mg/kg.
`CC(C)Cc1ccc(C(C)C(=O)O)cc1` (stereo not given) [IBUPROFEN] gave an ED50 [1] of 15.9 mg/kg.
With `O=C(O)Cc1ccc(CC2CCCCC2=O)cc1` (stereo not given) the ED50 [1] was 53.8 mg/kg and the ED50 [2] was 45.7 mg/kg.
Work on `CC(C(=O)O)c1ccc(/C=C2\CCCCC2=O)cc1` (stereo not given) [PELUBIPROFEN] yielded an ED50 [3] of 1.5 mg/kg, an ID50 [1] of 1.7 mg/kg and an ED50 [1] of 1.8 mg/kg. For the same molecule, the ED50 [4] was 0.94 mg/kg, the ED50 [5] was 0.06 mg/kg and the ED50 [6] was 1.2 mg/kg. The ED50 [2] was 0.9 mg/kg, the UD50 [7] was 14.3 mg/kg and the ED50 [8] was 4.5 mg/kg.
Molecule `CC(C(=O)O)c1ccc(CC2CCCCC/C2=N/O)cc1` (stereo not given) has an ED50 [1] of over 100 mg/kg and an ED50 [2] of over 100 mg/kg.
Work on `CC(C(=O)[O-])c1ccc(CC2CCCC2=O)cc1.[Na+]` (stereo not given) [LOXOPROFEN SODIUM] yielded an ED50 [3] of 0.76 mg/kg, an ED50 [1] of 0.76 mg/kg and an ED50 [4] of 0.13 mg/kg. The ED50 [5] was 0.59 mg/kg, the ED50 [2] was 1.2 mg/kg and the UD50 [7] was 16.1 mg/kg. The ED50 [8] was 0.4 mg/kg.
Work on `CC(C(=O)O)c1ccc(/C=C2\CCCCCC2=O)cc1` (stereo not given) yielded an ED50 [1] of over 100 mg/kg and an ED50 [2] of over 100 mg/kg.
With `CC(C(=O)O)c1ccc(CC2CCC/C2=N/O)cc1` (stereo not given) the ED50 [1] was 4.9 mg/kg and the ED50 [2] was 1.3 mg/kg.
Molecule `CC(C(=O)O)c1ccc(CC2CCCC2=O)cc1` (stereo not given) [LOXOPROFEN] has an ED50 [1] of 0.8 mg/kg and an ED50 [2] of 1.7 mg/kg.
For `O=C(O)Cc1ccc(CC2CCCC2=O)cc1` (stereo not given), the ED50 [1] was 23 mg/kg and the ED50 [2] was 9.1 mg/kg.
Work on `COc1ccc2c(c1)c(CC(=O)O)c(C)n2C(=O)c1ccc(Cl)cc1` [INDOMETHACIN] yielded an ED50 [3] of 9.5 mg/kg, an ED50 [1] of 3.5 mg/kg and an ED50 [9] of 3.5 mg/kg. For the same molecule, the ED50 [4] was 2.8 mg/kg, the ED50 [2] was 2.2 mg/kg and the UD50 [7] was 6.4 mg/kg. The ED50 [8] was 8.3 mg/kg.
`CC(C(=O)O)c1ccc(CC2CCCCC2=O)cc1` (stereo not given) gave an ED50 [1] of 9.1 mg/kg and an ED50 [2] of 1.2 mg/kg.
`CC(C(=O)O)c1ccc(CC2CCCC/C2=N/O)cc1` (stereo not given) gave an ED50 [1] of 3.6 mg/kg and an ED50 [2] of 1.4 mg/kg.
